EBI2 block = EBI2 (human) antagonism; P32249; EBI2 beta-arrestin recruitment, luminescence, 7a,25-OHC stimulated; inhibition, % at 5 µM; 360,000 compounds, 0.81% hits; AID 651636; in the data active means inhibition above about 38%;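 further: enzyme fragment complementation signal reports receptor beta-arrestin coupling in cells; 0% = agonist plus DMSO wells and 100% = wells without agonist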
CXCR6 inh = blocks human CXCR6 beta-arrestin recruitment; inhibition, % at 20 µM; 360,000 compounds, 0.36% hits; O00574; CHO-K1 PathHunter CXCR6 beta-arrestin, luminescence; AID 602244; in the data active means inhibition above about 34%, passing the limit was not always enough;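 further: antagonist mode with CXCL16 agonist at 10 nM final; 0% = 10 nM CXCL16 with DMSO and 100% = unstimulated wells without agonist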
Target sequence (O00574 whole entry, looked up): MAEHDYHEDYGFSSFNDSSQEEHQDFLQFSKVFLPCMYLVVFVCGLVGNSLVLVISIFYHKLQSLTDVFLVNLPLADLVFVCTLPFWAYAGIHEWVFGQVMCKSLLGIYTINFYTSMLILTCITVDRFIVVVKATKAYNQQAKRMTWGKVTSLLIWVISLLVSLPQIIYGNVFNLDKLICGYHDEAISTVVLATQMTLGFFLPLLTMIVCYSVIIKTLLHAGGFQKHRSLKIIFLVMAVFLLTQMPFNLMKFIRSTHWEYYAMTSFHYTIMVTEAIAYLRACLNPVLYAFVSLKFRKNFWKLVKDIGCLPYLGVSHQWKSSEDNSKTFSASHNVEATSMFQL
APJ agonist = agonists of human APJ apelin receptor. CHO-K1 APJ PathHunter beta-arrestin, luminescence; 0% DMSO wells, 100% apelin. 330,000 compounds, 0.11% hits. activation, % at 20 µM. P35414;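 active means activation more than six SD over the plate average, tested at 20 µM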;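 further: 0% = DMSO alone and 100% = apelin-13 at 10 nM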
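Material: engineered CHO-K1 APJ arrestin reporter cells; amount: 1000 CHO-K1 reporter cells seeded per well; incubation: compound stimulation 90 min at 25 °C, detection 60 min; signal: luminescent beta-gal fragment complementation, chemiluminescent substrate; read-out basis: APJ agonist activity; controls: DMSO-only wells as negative, 10 nM Apelin-13 as positive control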
APJ antag = antagonists of human APJ apelin receptor | P35414 | CHO-K1 APJ beta-arrestin complementation, luminescence | inhibition, % at 20 µM | 330,000 compounds, 0.32% hits;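 active means inhibition above about 40% at 20 µM, limit read from the data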;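 further: cells challenged with 10 nM apelin-13 agonist together with compound; plate controls were apelin-13 plus DMSO wells for no effect and DMSO wells lacking apelin-13 for full effect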
HTR2A ag = agonists of mouse serotonin 5-HT2A receptor (HTR2A); AID 624169; activation, % at 7.6 µM; 360,000 compounds, 0.66% hits; CHO-K1 mHTR2A beta-arrestin complementation, luminescence; percent of 30 µM serotonin response;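 active means activation above a run cutoff, the mean activation of all tested compounds plus 3 SD, cut at about 14% in these data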;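 further: 0% = plate median of compound wells and 100% = 30 µM serotonin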
CCR6 antag = blocks CCL20-driven beta-arrestin recruitment at human CCR6. P51684. CHO-K1 CCR6 PathHunter beta-arrestin, luminescence, CCL20-stimulated. inhibition, % at 20 µM. 340,000 compounds, 0.49% hits. AID 493098;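 active means compounds whose inhibition of the agonist-driven luminescence signal at 20 µM reaches about 50%, limit read from the data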;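 further: cells stimulated with CCL20 at 14 nM final; plate controls were DMSO with CCL20 for no effect and DMSO without agonist for full effect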
The depositor's hits bear a star. Most compounds without a hit are left out; they make up all but 2.1% or so of the library.

For NS(=O)(=O)c1ccc(CCNC(=O)COC(=O)CCN2C(=O)C3CC=CCC3C2=O)cc1 (stereo not given) the results were EBI2 block -1.6, CXCR6 inh 5.4, APJ agonist -3.4, APJ antag 0.4, HTR2A ag -4.8 and CCR6 antag 1.4.
`Cc1cc(C)cc(OC2CCCCC2NS(=O)(=O)c2ccccc2)c1` (stereo not given) gave EBI2 block 8.0, CXCR6 inh 8.5, APJ agonist -1.6, APJ antag 3.9, HTR2A ag -0.5 and CCR6 antag 13.3.
`COC(=O)NNC(=O)c1ccccc1OC` gave EBI2 block 6.3, CXCR6 inh -2.5, APJ agonist -3.8, APJ antag 9.5, HTR2A ag 4.8 and CCR6 antag 3.3.
Screening Cc1cc(N2CCOCC2)ccc1/C=C\[N+](=O)[O-] returned EBI2 block 17.3, CXCR6 inh 32.3, APJ agonist 5.9, APJ antag 23.8, HTR2A ag -4.4 and CCR6 antag 55.7*.
`COC(=O)c1c(NC(=O)CN2CCCC(C)C2)c2c(C)cccc2n1C` (stereo not given) gave EBI2 block -18.2, CXCR6 inh 1.7, APJ agonist -2.1, APJ antag 9.5, HTR2A ag -6.1 and CCR6 antag -8.1.
For COc1ccccc1N1CCN(C(=O)/C=C/c2ccco2)CC1 the results were EBI2 block 7.0, CXCR6 inh 4.7, APJ agonist -1.4, APJ antag 19.2, HTR2A ag -0.1 and CCR6 antag 9.1.
Screening CC(=O)Nc1sc(N/N=C\c2ccccc2F)nc1-c1cccs1 returned EBI2 block -7.0, CXCR6 inh 11.1, APJ agonist 0.0, APJ antag 4.7, HTR2A ag 1.7 and CCR6 antag 50.4*.
`Cc1cc(C(=O)c2ccccc2)cc(C)c1O` gave EBI2 block 0.5, CXCR6 inh 9.9, HTR2A ag 0.4 and CCR6 antag 8.8.
CCN1C(=O)/C(=C/C=C2/Sc3ccc4ccccc4c3N2CCO)SC1=S was read as EBI2 block 12.3, CXCR6 inh 9.1, APJ agonist -3.5, APJ antag 27.0, HTR2A ag 2.5 and CCR6 antag 51.0*.
`O=C(/C=C/c1ccc2c(c1)OCO2)N1CCN(c2ccccc2F)CC1` gave EBI2 block 35.3, CXCR6 inh 12.3, APJ agonist 1.9, APJ antag 14.9, HTR2A ag 1.8 and CCR6 antag 0.6.
`CCN(CC)c1ccc2c(c1)oc(=O)c1c(Cl)cc(=O)oc12` gave EBI2 block 61.7*, CXCR6 inh 60.2*, APJ agonist 0.0, APJ antag 31.3, HTR2A ag -4.8 and CCR6 antag 47.3.
For CCOc1ccc2oc(C(=O)N3CCN(Cc4ccccc4)CC3)c(C)c2c1 the results were EBI2 block 44.1*, CXCR6 inh 0.2, APJ agonist -0.4, APJ antag 8.1, HTR2A ag -3.5 and CCR6 antag 4.9.
Screening CCOC(=O)c1c(NC(=O)CCN2CCOCC2)sc2c1CC(C)(C)OC2 returned EBI2 block 6.2, CXCR6 inh -2.1, APJ agonist -2.9, APJ antag 12.9, HTR2A ag -0.9 and CCR6 antag 5.1.
Screening CCS(=O)(=O)c1ccc(OC)c(N=Nc2ccc(O)c3ncccc23)c1 returned EBI2 block -3.2, CXCR6 inh 4.3, APJ agonist -7.6, APJ antag 21.9, HTR2A ag -1.2 and CCR6 antag 10.1.
For Cc1c(C(=O)CN2CCN(c3ccccc3)CC2)c2ccccc2n1C the results were EBI2 block 1.6, CXCR6 inh 4.0, APJ agonist -2.8, APJ antag 0.6, HTR2A ag 2.5 and CCR6 antag 9.3.
`CCN(CC)S(=O)(=O)c1ccc(N=Nc2cc(C)cc(Br)c2O)cc1` gave EBI2 block 26.1, CXCR6 inh 41.7*, APJ agonist -6.8, APJ antag 29.7, HTR2A ag 1.9 and CCR6 antag 57.8*.
Screening COc1ccc(NC(=S)NC(NC(=O)c2cccc(Cl)c2)C(Cl)(Cl)Cl)c([N+](=O)[O-])c1 (stereo not given) returned EBI2 block 9.4, CXCR6 inh 20.2, APJ agonist -3.6, APJ antag 39.5, HTR2A ag -8.5 and CCR6 antag 58.0*.

Source: PubChem BioAssay (several laboratories)
